DAGLB inh: DAGLB lipase inhibitors, primary screen, biochemical, fluorescence, HTS; Diacylglycerol lipase-beta (Homo sapiens), Q8NCG7; HEK293T DAGLB membrane lysate, EnzChek fluorogenic substrate; inhibition, % at 5.17 µM; hit rate 0.059% among 340,000; in the data active = inhibition above about 34%;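 note: 0% = enzyme with vehicle and 100% = wells lacking enzyme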
SIAE inh: human SIAE inhibitors, primary screen, biochemical, fluorescence polarization, FP-Rh probe, 1536-well HTS. SIAE FP-Rh probe binding. inhibition, % at 9.66 µM. Sialate O-acetylesterase (Homo sapiens), Q9HAT2. hit rate 0.69% among 370,000;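 active = inhibition above a cutoff: mean of compounds within the control limits plus 3 SD of those, cut at about 17% in these data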;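 note: 0% = plate median of compound wells and 100% = probe without SIAE protein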
mABHD4 FP: ABHD4 inhibitors, primary screen, biochemical, fluorescence polarization, mouse | purified mABHD4, FP-Rh probe fluorescence polarization | inhibition, % at 8.92 µM | hit rate 0.54% among 370,000 | AID 720543, 2013;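 active = inhibition exceeding the mean over every tested compound plus 3 SD, cut at about 30% in these data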;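 note: 0% = plate median of compound wells and 100% = S159A mutant with DMSO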
Target sequence (Q8VD66 whole entry, looked up): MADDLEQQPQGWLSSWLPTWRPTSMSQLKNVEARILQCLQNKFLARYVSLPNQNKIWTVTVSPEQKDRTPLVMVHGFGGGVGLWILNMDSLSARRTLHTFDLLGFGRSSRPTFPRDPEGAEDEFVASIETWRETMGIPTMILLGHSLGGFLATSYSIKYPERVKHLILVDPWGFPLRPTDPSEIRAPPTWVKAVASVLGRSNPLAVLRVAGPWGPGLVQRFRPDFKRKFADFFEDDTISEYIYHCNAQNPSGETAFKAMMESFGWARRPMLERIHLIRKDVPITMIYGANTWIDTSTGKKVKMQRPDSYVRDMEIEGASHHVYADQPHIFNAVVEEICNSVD
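Test system: mouse ABHD4 enzyme, wild type. Reagent: FP-Rh fluorescent activity-based probe, added after compound pre-incubation. Timing: pre-incubation 45 min, probe exposure 60 min, at 25 °C. Technique: FP readout, ex 525 nm / em 598 nm. Benchmarks: high control S159A mutant with DMSO, low control median of compound wells.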
TCR-CD3 inh: inhibitors of human TCR-CD3 interaction, primary screen, biochemical, fluorescence, TAMRA-labeled TCR probe | inhibition, % at 9.4 µM | hit rate 0.37% among 360,000 | AID 651800, 2012;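 note: recombinant mutant TCR 2C K166C tagged with TAMRA read by polarization; 0% = receptor in buffer alone and 100% = receptor with positive control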
HTRA1 inh: HTRA1 serine protease inhibitors, primary screen, biochemical, fluorescence polarization, HTS | recombinant HTRA1, FP-rhodamine activity-based probe | inhibition, % at 5.96 µM | hit rate 0.5% among 340,000; in the data active = inhibition above about 36%;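 note: 0% = enzyme with DMSO and 100% = wells lacking enzyme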
DAGLB inh conf: DAGLB lipase inhibitors, retest, confirmation, biochemical, fluorescence, HEK293T membranes | shares compounds with DAGLB inh | HEK293T DAGLB membrane lysate, EnzChek fluorogenic substrate | inhibition, % at 5.17 µM | hit rate 73% among 190 | AID 504445, 2011;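 active = mean inhibition over triplicate wells above a set limit taken from the primary lipase screen, cut at about 34% in these data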;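 note: 0% = DAGLB with DMSO and 100% = wells lacking DAGLB enzyme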
HTRA1 inh conf: HTRA1 protease inhibitors, retest, confirmation, biochemical, fluorescence polarization. recombinant HTRA1, FP-rhodamine activity-based probe. shares compounds with HTRA1 inh. inhibition, % at 5.96 µM. AID 540248, 2011. hit rate 66% among 1,600;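 active = mean inhibition over three repeats above a set limit taken from the earlier primary screen, cut at about 37% in these data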;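 note: 0% = HTRA1 with DMSO and 100% = wells lacking HTRA1; inhibitors block probe binding so polarization drops and inhibition rises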
BSA TAMRA ctr: compounds interfering with TAMRA-BSA probe, counter-screen for TCR-CD3 interaction inhibitor project, biochemical, fluorescence, TAMRA-labeled BSA | TAMRA-labeled BSA probe fluorescence counterscreen | shares compounds with TCR-CD3 inh | hit rate 10% among 1,200 | inhibition, % at 9.4 µM; in the data active = inhibition above about 23%;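 note: 0% = buffer low control and 100% = reference high control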
TCR-CD3 conf: TCR-CD3 interaction inhibitors, retest, confirmation, biochemical, fluorescence, TAMRA-labeled TCR probe; hit rate 48% among 1,200; shares compounds with TCR-CD3 inh; TAMRA-labeled TCR probe fluorescence binding assay; inhibition, % at 9.4 µM
mABHD4 conf: ABHD4 inhibitors, retest, confirmation, biochemical, fluorescence polarization, mouse; shares compounds with mABHD4 FP; purified mABHD4, FP-Rh probe fluorescence polarization; inhibition, % at 8.92 µM; hit rate 55% among 1,800; AID 720658, 2013;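 active = mean inhibition across replicates above the hit cutoff set in the primary screen, cut at about 30% in these data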;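 note: 0% = wild-type ABHD4 with DMSO and 100% = catalytically dead S159A mutant with DMSO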
SIAE confirm: human SIAE inhibitors, retest, confirmation, biochemical, fluorescence polarization, FP-Rh probe, triplicate; shares compounds with SIAE inh; SIAE FP-Rh activity-based probe; inhibition, % at 9.66 µM; hit rate 13% among 2,300; AID 1117263, 2014;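 active = mean inhibition of the replicates above the hit cutoff set in the primary screen, cut at about 17% in these data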;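 note: 0% = SIAE with DMSO and probe and 100% = probe without SIAE; inhibitors lower polarization as more probe stays unbound to SIAE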
Active calls of the source: *; . = not tested or not shown. Rows were chosen to be rich in hits. Some 1.6% of all compounds tested hit in one or more screens of this group. Cut-off read from the data, not from the text of the source, unless noted: active = inhibition above about 19%; inactive = the rest.

SMILES	DAGLB inh	SIAE inh	mABHD4 FP	TCR-CD3 inh	HTRA1 inh	DAGLB inh conf	HTRA1 inh conf	mABHD4 conf	others
O=C1S/C(=C\c2ccc(O)c([N+](=O)[O-])c2)C(=O)N1c1ccccc1Cl	36.1*	-4.8	54.8*	6.9	7.7	44.9*	.	44.1*
Cc1ccc(C2=C(O)C(=O)C(c3ccc(C)cc3)=C(O)C2=O)cc1	59.6*	17.0	45.8*	8.5	84.8*	25.1	97.7*	60.4*
CCN(CC)CCCNC(=O)CSc1nc2cccnc2n1C	.	0.8	0.5	.	.	.	.	.
CCOC(=O)c1ccc(N/C=C/C(=O)C(C)(C)C)cc1	-5.3	4.3	-6.2	-0.5	-2.2	.	.	.
Cc1ccc(-n2c(O)c(/C=N/Nc3ccc(S(=O)(=O)N4CCOCC4)cc3[N+](=O)[O-])c3ccccc3c2=O)c(C)c1	34.8*	20.9*	25.8	-7.8	48.0*	46.2*	156.3*	.	SIAE confirm=0.2
O=C(Cc1c[nH]c2ccccc12)Nc1ccc(Nc2cccnc2)c(-c2ccc(Cl)c(Cl)c2)c1	.	10.3	21.6	1.8	.	.	.	.
C/C(=N\NC(=O)c1c(C)nc2ccccn12)c1ccccc1F	-0.5	-4.5	4.5	-1.1	7.2	.	.	.
N=c1c2c(ccn1CCCCc1ccccc1)Oc1ccc3ccccc3c1C2c1ccccc1 (stereo not drawn)	.	-61.6	-64.8	.	.	.	.	.
O=C1c2ccccc2C(=O)c2c(O)c(O)cc(O)c21	37.1*	12.3	73.3*	25.1*	71.7*	27.6	70.8*	60.8*	BSA TAMRA ctr=44.0*;TCR-CD3 conf=33.6*
CCOc1cc(/C=C2\N=C(SCC)SC2=O)cc([N+](=O)[O-])c1OC(C)=O	50.1*	-2.2	42.3*	-2.7	22.2	36.9*	.	83.5*
C/C=C/c1ccc(O)c(OC)c1	-1.4	11.4	-5.6	0.9	3.9	.	.	.
c1ccc(-c2c[nH]c3cccc(-c4cc5ccccc5o4)c23)cc1	.	-2.5	2.8	.	.	.	.	.
N#C/C(=C/c1ccc(O)c(O)c1)C(=O)NCc1ccc(Cl)cc1	44.9*	4.9	50.7*	3.7	80.7*	24.2	86.8*	37.2*
COC(=O)c1ccccc1NCc1cc(=O)oc2cc(O)c(O)cc12	48.3*	4.7	39.7*	15.1	65.1*	34.4*	46.3*	31.3*
Cc1cc(C)c(Nc2cc(S(=O)(=O)O)c(N)c3c2C(=O)c2ccccc2C3=O)c(C)c1	80.2*	35.3*	77.2*	6.3	66.0*	85.9*	67.0*	109.7*	SIAE confirm=29.3*
CN(C)c1ccc(N=Nc2ccccc2C(=O)OCC(=O)NCC2CCCCC2)cc1	39.3*	12.7	42.1*	0.0	31.2	43.2*	.	40.3*
CN(C)c1ccc(N=Nc2ccc(S(=O)(=O)O)cc2)c2ccccc12	48.2*	-0.5	55.9*	-3.5	26.2	51.6*	.	60.0*
C=CCN1CCN(Cc2cnc(Cl)s2)CC1	-0.4	-0.8	2.3	5.6	0.8	.	.	.
N#CC(C#N)=C1C=C2C=C(N3CCOCC3)CCC2CC1 (stereo not drawn)	-156.3	0.4	1.3	3.6	6.3	.	.	.
Cc1coc2c1C(=O)C(=O)c1c-2ccc2c1CCCC2(C)C	52.6*	13.1	49.5*	122.7*	67.2*	57.5*	66.3*	57.8*	BSA TAMRA ctr=-1.4;TCR-CD3 conf=0.7
Brc1ccc(N/N=C(/N=Nc2nn[nH]n2)c2ccccc2)cc1	46.3*	17.4*	90.9*	-1.8	61.8*	78.5*	87.8*	104.2*
CC(=O)N1CCC2(CC1)C/C(=N\NC(=S)Nc1ccccc1F)c1cc(O)ccc1O2	1.2	10.6	7.5	-8.6	5.9	.	.	.
C=CCn1c(O)c(C2=c3ccccc3=NC2=O)sc1=Nc1ccc(O)cc1	36.5*	20.7*	34.6*	6.5	10.3	33.9	.	73.5*	SIAE confirm=11.7
C#CCNC(=O)C[C@H]1C[C@@]2(C(=O)OC)C(=C[C@H](C(C)C)O[C@@H]2C2CC2)N(CCC2=CCCCC2)C1=O	.	6.7	-3.4	.	.	.	.	.
C=CCCC(=O)Nc1nc(C)c(-c2csc(Nc3cc(OC)ccc3OC)n2)s1	5.2	6.1	13.4	-7.5	10.8	.	.	.
SMILES	DAGLB inh	SIAE inh	mABHD4 FP	TCR-CD3 inh	HTRA1 inh	DAGLB inh conf	HTRA1 inh conf	mABHD4 conf	others
O=C(c1cc(O)c(O)c([N+](=O)[O-])c1)c1ccccc1F	37.7*	13.9	36.9*	-1.6	47.6*	23.2	62.8*	31.9*
Cc1c[nH]c2cccc(-c3cc4ccccc4o3)c12	.	5.2	2.6	.	.	.	.	.
O=C(NNc1nc2ccccc2s1)Nc1ccc(Cl)c(Cl)c1	-10.5	5.0	11.9	-19.5	-11.1	.	.	.
COc1ccc2nc(-n3c(O)c(C4=c5ccccc5=NC4=O)[nH]c3=S)sc2c1	52.0*	2.5	51.6*	-0.4	29.7	79.9*	.	168.6*
CCN(CCCNc1cc2c(c(N)c1S(=O)(=O)O)C(=O)c1ccccc1C2=O)c1ccccc1	35.9*	33.2*	101.7*	2.5	85.8*	38.6*	83.1*	102.6*	SIAE confirm=22.7*
Oc1ccccc1N=Nc1nc(-c2ccccc2)c(-c2ccccc2)[nH]1	38.2*	17.3*	10.4	-0.3	13.5	52.5*	.	.	SIAE confirm=-3.1
COc1ccc(-c2nc(C(=O)O)cs2)cc1OC	-1.0	2.5	-0.7	6.5	4.0	.	.	.
COc1cc(NC(=O)CSc2ccccc2)c(C(=O)O)cc1OC	-4.4	1.6	-1.2	11.4	0.7	.	.	.
S=C(c1ccc(-c2cccc(Cl)c2)o1)N1CCCCC1	-7.6	-1.6	-4.8	-0.9	-18.2	.	.	.
CN1CCCCC(NC(=O)c2ccc(F)cc2)C1=O (stereo not drawn)	.	-2.8	4.4	6.3	.	.	.	.

Screening data deposited in PubChem BioAssay by The Scripps Research Institute Molecular Screening Center.
